According to PMC4664024 (Blood Coagulation & Fibrinolysis, 2015):
Where two headings read alike, the source gives them in different places.

Key:
[1] = tested on: activated partial thromboplastin clotting time (aPTT); test: Activated partial thromboplastin time; assay type: in vivo, human; conditions: at peak concentration and at steady state (T2–T3)
In short: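 Blood drawn the day before surgery (T0), then 2 h ± 10 min post-dose on day 4 ± 1 (T2) and day 7 ± 1 (T3). aPTT (s) run on an automated coagulation analyser. Reported as median and 25th–75th percentiles; Wilcoxon signed-rank test for repeated measures.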

[2] = assay type: in vivo, human
[3] = biological target: exogenous bovine Xa (Bos taurus, UniProt P00743); test: Plasma concentration by functional anti-Xa test in orthopaedic patients; assay type: in vivo; conditions: for range of concentrations observed with the anti-Xa functional tests: T0, before starting the treatment
exogenous bovine Xa, sequence (P00743 234-492 limits assumed): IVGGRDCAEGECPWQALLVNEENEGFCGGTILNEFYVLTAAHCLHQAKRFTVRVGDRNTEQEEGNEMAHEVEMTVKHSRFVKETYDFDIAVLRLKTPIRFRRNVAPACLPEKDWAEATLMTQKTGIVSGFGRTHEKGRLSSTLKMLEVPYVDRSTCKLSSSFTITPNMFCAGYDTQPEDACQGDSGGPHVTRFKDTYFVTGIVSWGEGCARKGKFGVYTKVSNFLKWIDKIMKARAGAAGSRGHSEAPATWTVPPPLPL
exogenous bovine Xa, sequence (P00743 41-180 limits assumed): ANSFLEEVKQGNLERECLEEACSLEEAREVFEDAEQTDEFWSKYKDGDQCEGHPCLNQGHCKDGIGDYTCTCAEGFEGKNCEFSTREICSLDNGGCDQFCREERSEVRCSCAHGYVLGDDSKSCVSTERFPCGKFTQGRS

[4] = healthy Japanese individuals, cited from earlier work

Row | interindividual variation in the Cmax (coefficient of variation) ([2]; T1, first intake the day after surgery) | range of concentrations observed with the anti-Xa functional tests [3] | Cmax ([2]; human, plasma, oral, 2.5 mg) | plasma concentration by anti-Xa functional assay, arithmetic mean and SD ([3]; T0 (D−1), before starting the treatment) | Compound | mean increase in aPTT [1] | minimum period before reaching the steady state ([4]; 2.5 mg twice daily) | Cmax ([4]; after 7 days of 2.5-mg twice-daily treatment) | Cmax ([4]; after a first intake of 2.5 mg)
1 | around 100% | 0 to 25 ng/mL | – | – | O=C(NC[C@H]1CN(c2ccc(N3CCOCC3=O)cc2)C(=O)O1)c1ccc(Cl)s1 [Rivaroxaban] | 15 s | – | – | –
2 | – | 0 to 24 ng/mL | 75 ± 37 ng/mL | 6 ± 7.5 ng/mL | COc1ccc(-n2nc(C(N)=O)c3c2C(=O)N(c2ccc(N4CCCCC4=O)cc2)CC3)cc1 [Apixaban] | 6 s | ≥ 3 treatment days | 84 ng/mL | 51 ± 25 ng/mL
